Reference: ChEMBL document CHEMBL4680175, “Sulfonamide-based ring-fused analogues for CAN508 as novel carbonic anhydrase inhibitors endowed with antitumor activity: Design, synthesis, and in vitro biological evaluation” (Eur J Med Chem, 2020)
Activity calls are given as the source filed them. No cut-off for these calls is given here.

How the values were obtained:
[1] = target: Cyclin-dependent kinase 2/cyclin E1 (Homo sapiens, UniProt P24941); assay: Inhibition of CDK2/cyclin E (unknown origin) expressed in baculovirus infected Sf21 insect cells using histone H1 as substrate in presence of [gamma33P]ATP
Carbonic anhydrase 1 = Carbonic anhydrase 1 (Homo sapiens, UniProt P00915); assay: Inhibition of recombinant human carbonic anhydrase 1 preincubated with enzyme for 15 mins by phenol red dye based stopped flow CO2 hydrase assay
CDK9/cyclin T1 = CDK9/cyclin T1 (Homo sapiens, UniProt P50750); assay: Inhibition of human full-length N-terminal GST/His6-tagged CDK9 (1 to 372 residues)/His6-tagged Cyclin-T1 (1 to 726 residues) expressed in sf9 cells using (YSPTSPS)2KK peptide as substrate in presence of [gamma33P]ATP
Carbonic anhydrase 2 = Carbonic anhydrase 2 (Homo sapiens, UniProt P00918); assay: Inhibition of recombinant human carbonic anhydrase 2 preincubated with enzyme for 15 mins by phenol red dye based stopped flow CO2 hydrase assay
Carbonic anhydrase 12 = Carbonic anhydrase 12 (Homo sapiens, UniProt O43570); assay: Inhibition of recombinant human carbonic anhydrase 12 preincubated with enzyme for 15 mins by phenol red dye based stopped flow CO2 hydrase assay
Carbonic anhydrase 9 = Carbonic anhydrase 9 (Homo sapiens, UniProt Q16790); assay: Inhibition of recombinant human carbonic anhydrase 9 preincubated with enzyme for 15 mins by phenol red dye based stopped flow CO2 hydrase assay
SK-OV-3 = assay: Antitumor activity against human SK-OV-3 cells assessed as cell growth inhibition at 10 uM incubated for 48 hrs by sulforhodamine B assay; format: functional; conditions: read-out: GI
Procedure, shortened: (§1)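 NCI Drug Evaluation Branch protocol: primary single-dose screen at 10 μM across a 57-line human cancer panel. Drug exposure is 48 h. Cell growth and viability are read by sulforhodamine B assay. Data are given as a mean graph of percent growth of treated cells and reported as percentage growth inhibition (GI%).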

TK-10 = assay: Antitumor activity against human TK-10 cells assessed as cell growth inhibition at 10 uM incubated for 48 hrs by sulforhodamine B assay; format: functional; conditions: read-out: GI
Procedure, shortened: (§2)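 NCI one-dose screen: 57-cell-line panel exposed at 10 μM for 48 h, Drug Evaluation Branch protocol. Growth and viability read by sulforhodamine B; data given as percent growth inhibition from the mean-graph of percent growth of treated cells.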

SNB-75 = assay: Antitumor activity against human SNB-75 cells assessed as cell growth inhibition at 10 uM incubated for 48 hrs by sulforhodamine B assay; format: functional; conditions: read-out: GI; procedure, shortened: as §2
BT-549 = assay: Antitumor activity against human BT-549 cells assessed as cell growth inhibition at 10 uM incubated for 48 hrs by sulforhodamine B assay; format: functional; conditions: read-out: GI; procedure, shortened: as §1
Hs-578T = assay: Antitumor activity against human HS 578T cells assessed as cell growth inhibition at 10 uM incubated for 48 hrs by sulforhodamine B assay; format: functional; conditions: read-out: GI; procedure, shortened: as §1
NCI-H460 = assay: Antitumor activity against human NCI-H460 cells assessed as cell growth inhibition at 10 uM incubated for 48 hrs by sulforhodamine B assay; format: functional; conditions: read-out: GI; procedure, shortened: as §1
ACHN = assay: Antitumor activity against human ACHN cells assessed as cell growth inhibition at 10 uM incubated for 48 hrs by sulforhodamine B assay; format: functional; conditions: read-out: GI; procedure, shortened: as §1
RXF 393 = assay: Antitumor activity against human RXF 393 cells assessed as cell growth inhibition at 10 uM incubated for 48 hrs by sulforhodamine B assay; format: functional; conditions: read-out: GI; procedure, shortened: as §1
NCI-H322M = assay: Antitumor activity against human NCI-H322M cells assessed as cell growth inhibition at 10 uM incubated for 48 hrs by sulforhodamine B assay; format: functional; conditions: read-out: GI; procedure, shortened: as §1
IGROV-1 = assay: Antitumor activity against human IGROV1 cells assessed as cell growth inhibition at 10 uM incubated for 48 hrs by sulforhodamine B assay; format: functional; conditions: read-out: GI; procedure, shortened: as §1
NCI/ADR-RES = assay: Antitumor activity against human NCI/ADR-RES cells assessed as cell growth inhibition at 10 uM incubated for 48 hrs by sulforhodamine B assay; format: functional, cell-based; procedure, shortened: as §1
SR = assay: Antitumor activity against human SR cells assessed as cell growth inhibition at 10 uM incubated for 48 hrs by sulforhodamine B assay; format: functional; conditions: read-out: GI; procedure, shortened: as §2
M14 = assay: Antitumor activity against human M14 cells assessed as cell growth inhibition at 10 uM incubated for 48 hrs by sulforhodamine B assay; format: functional; conditions: read-out: GI; procedure, shortened: as §1
786-0 = assay: Antitumor activity against human 786-0 cells assessed as cell growth inhibition at 10 uM incubated for 48 hrs by sulforhodamine B assay; format: functional; conditions: read-out: GI; procedure, shortened: as §1
LOX IMVI = assay: Antitumor activity against human LOX IMVI cells assessed as cell growth inhibition at 10 uM incubated for 48 hrs by sulforhodamine B assay; format: functional; conditions: read-out: GI; procedure, shortened: as §1
NCI-H522 = assay: Antitumor activity against human NCI-H522 cells assessed as cell growth inhibition at 10 uM incubated for 48 hrs by sulforhodamine B assay; format: functional; conditions: read-out: GI; procedure, shortened: as §1
UO-31 = assay: Antitumor activity against human UO-31 cells assessed as cell growth inhibition at 10 uM incubated for 48 hrs by sulforhodamine B assay; format: functional; conditions: read-out: GI; procedure, shortened: as §2
CAKI-1 = assay: Antitumor activity against human CAKI-1 cells assessed as cell growth inhibition at 10 uM incubated for 48 hrs by sulforhodamine B assay; format: functional; conditions: read-out: GI; procedure, shortened: as §1
A498 = assay: Antitumor activity against human A498 cells assessed as cell growth inhibition at 10 uM incubated for 48 hrs by sulforhodamine B assay; format: functional; conditions: read-out: GI; procedure, shortened: as §1

Chain of Carbonic anhydrase 12 (O43570 whole entry): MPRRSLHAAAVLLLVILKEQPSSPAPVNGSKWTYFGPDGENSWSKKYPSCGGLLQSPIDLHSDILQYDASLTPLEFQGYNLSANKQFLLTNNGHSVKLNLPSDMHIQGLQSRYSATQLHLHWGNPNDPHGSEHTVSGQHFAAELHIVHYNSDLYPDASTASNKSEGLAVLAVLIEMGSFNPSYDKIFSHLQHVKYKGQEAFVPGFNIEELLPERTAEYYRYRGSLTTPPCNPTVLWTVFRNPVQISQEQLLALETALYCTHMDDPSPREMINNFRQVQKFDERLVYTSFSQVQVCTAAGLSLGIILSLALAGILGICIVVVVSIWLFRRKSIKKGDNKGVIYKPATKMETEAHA
Chain of Carbonic anhydrase 1 (P00915 whole entry, the tested form may be a part): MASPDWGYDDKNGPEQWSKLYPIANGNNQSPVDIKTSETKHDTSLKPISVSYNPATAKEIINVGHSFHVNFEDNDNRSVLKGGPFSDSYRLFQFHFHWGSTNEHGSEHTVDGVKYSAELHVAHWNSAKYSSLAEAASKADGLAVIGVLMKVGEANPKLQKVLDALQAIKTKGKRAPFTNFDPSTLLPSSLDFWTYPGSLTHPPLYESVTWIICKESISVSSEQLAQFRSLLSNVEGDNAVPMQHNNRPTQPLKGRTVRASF
Chain of CDK9/cyclin T1 (O60563 whole entry, the tested form may be a part): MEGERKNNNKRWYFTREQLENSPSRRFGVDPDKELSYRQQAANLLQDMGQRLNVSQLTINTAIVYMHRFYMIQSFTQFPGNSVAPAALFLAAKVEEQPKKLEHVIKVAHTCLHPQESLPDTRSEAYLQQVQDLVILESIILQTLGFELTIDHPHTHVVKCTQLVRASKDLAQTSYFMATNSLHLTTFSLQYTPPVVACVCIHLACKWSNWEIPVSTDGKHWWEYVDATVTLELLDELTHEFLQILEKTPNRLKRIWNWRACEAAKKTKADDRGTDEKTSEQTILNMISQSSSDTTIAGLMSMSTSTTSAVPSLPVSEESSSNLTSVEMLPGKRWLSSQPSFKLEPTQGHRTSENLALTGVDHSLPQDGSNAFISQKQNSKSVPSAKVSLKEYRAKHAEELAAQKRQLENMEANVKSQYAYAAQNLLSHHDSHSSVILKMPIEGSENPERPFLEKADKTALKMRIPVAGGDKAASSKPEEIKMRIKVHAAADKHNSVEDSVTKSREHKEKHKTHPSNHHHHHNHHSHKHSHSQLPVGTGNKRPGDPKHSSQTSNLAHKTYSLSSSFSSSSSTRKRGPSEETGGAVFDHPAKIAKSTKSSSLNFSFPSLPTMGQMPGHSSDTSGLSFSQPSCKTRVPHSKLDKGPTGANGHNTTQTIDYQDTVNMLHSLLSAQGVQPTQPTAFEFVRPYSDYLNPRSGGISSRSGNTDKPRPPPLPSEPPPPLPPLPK
Chain of CDK9/cyclin T1 (P50750 whole entry, the tested form may be a part): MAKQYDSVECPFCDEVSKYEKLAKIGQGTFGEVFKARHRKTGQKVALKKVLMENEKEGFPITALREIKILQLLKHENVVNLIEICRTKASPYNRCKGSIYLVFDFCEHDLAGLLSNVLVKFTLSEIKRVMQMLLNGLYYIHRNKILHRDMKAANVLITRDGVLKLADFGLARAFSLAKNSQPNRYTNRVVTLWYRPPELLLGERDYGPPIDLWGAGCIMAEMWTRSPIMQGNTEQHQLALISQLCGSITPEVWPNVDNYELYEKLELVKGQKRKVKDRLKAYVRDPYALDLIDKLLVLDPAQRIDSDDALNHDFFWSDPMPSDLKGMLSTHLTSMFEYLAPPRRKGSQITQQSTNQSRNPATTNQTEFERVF

IC50 [1] [nM] | Ki (Carbonic anhydrase 1) [nM] | IC50 (CDK9/cyclin T1) [nM] | Ki (Carbonic anhydrase 2) [nM] | Ki (Carbonic anhydrase 12) [nM] | Ki (Carbonic anhydrase 9) [nM] | SMILES | further results
> 12500 | 2120 | > 12500 | 35.6 | 14.4 | 67.6 | Nc1nn2c(-c3ccc([N+](=O)[O-])cc3)ccnc2c1/N=N/c1ccc(S(N)(=O)=O)cc1 | –
> 12500 | 651 | > 12500 | 22.1 | 36.5 | 16.6 | Nc1nn2cc(-c3ccc(Cl)cc3)[nH]c2c1/N=N/c1ccc(S(N)(=O)=O)cc1 | inhibition of growth at 10 µM (SK-OV-3): 21%; inhibition of growth at 10 µM (TK-10): 27%; inhibition of growth at 10 µM (SNB-75): 23%; inhibition of growth at 10 µM (BT-549): 34%; inhibition of growth at 10 µM (Hs-578T): 21%; inhibition of growth at 10 µM (NCI-H460): 25%; inhibition of growth at 10 µM (ACHN): 29%; inhibition of growth at 10 µM (RXF 393): 29%; inhibition of growth at 10 µM (NCI-H322M): 25%; inhibition of growth at 10 µM (IGROV-1): 21%; Activity (NCI/ADR-RES): inactive; inhibition of growth at 10 µM (SR): 28%; inhibition of growth at 10 µM (M14): 21%; inhibition of growth at 10 µM (786-0): 28%; inhibition of growth at 10 µM (LOX IMVI): 21%; inhibition of growth at 10 µM (NCI-H522): 30%; inhibition of growth at 10 µM (UO-31): 22%; inhibition of growth at 10 µM (CAKI-1): 35%; inhibition of growth at 10 µM (A498): 65%
> 12500 | 1330 | > 12500 | 6.2 | 60.7 | 45.7 | Cc1ccc(-c2ccnc3c(/N=N/c4ccc(S(N)(=O)=O)cc4)c(N)nn23)cc1 | –
> 12500 | 681 | > 12500 | 14.5 | 31.4 | 6 | Nc1nn2c(-c3ccc(F)cc3)ccnc2c1/N=N/c1ccc(S(N)(=O)=O)cc1 | –
6400 | 544 | > 12500 | 23.4 | 44.3 | 56.3 | Nc1nn2c(-c3ccc(Cl)cc3)ccnc2c1/N=N/c1ccc(S(N)(=O)=O)cc1 | –
